Measured values from the RNAGym collection of RNA variant scans (doi:10.1126/science.aae0568).
Fewer inactive variants are shown than the library holds.

B1: tRNA (parent)
chain: GUUCCGUUGGCGUAAUGGUAACGCGUCUCCCUCCUAAGGAGAAGACUGCGGGUUCGAGUCCCGUACGGAACG

Variants of: B1
Assay: yeast fitness relative to wild type (ratio to wild type); higher = fitter; tRNA-Arg(CCU), competitive growth, 37 C, YPD
Summary of the method: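 The tRNA-Arg(CCU) gene variants were made by chemical synthesis with a 3% per-site mutation rate at 69 sites and inserted at the native genomic locus of Saccharomyces cerevisiae. After pooling, the strains were competed in YPD at 37°C for 24 hours in six parallel replicates. Gene amplicons from the start population and each end population were read by 100-nucleotide paired-end sequencing, and Darwinian fitness relative to wild type was taken from genotype frequency changes. Genotypes needed ≥ 100 starting reads, and estimates < 0.5 were set to 0.5.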

Variant	yeast fitness
C62G A70G	0.752
C62G A70U	0.637
C61G U64C	0.579
C61G U64G	0.651
U64A A69G	0.719
G58A G67U	0.804
C60G G63A A65U C66U	≤ 0.5
A57U A69G A70C	≤ 0.5
C61U A70C	0.939
C61U A70G	0.979
G56C C62A	0.563
A57C C61U	0.656
U64A A70G	0.711
U64A A70U	0.884
C61U G63A	0.874
C60A G67A	0.679
C62U A70C	0.91
C60A G68U	0.587
C60G C61U	0.626
C60G C61G	≤ 0.5
C62A G63A A70C	0.54
A57C A65U C66G	≤ 0.5
C60G C66G G68A	≤ 0.5
G58A C62U	1.07

Variant	yeast fitness
G58A C62A	0.904
G56U U59G A70G	≤ 0.5
U59C U64C	0.92
U59C U64A	0.677
G63A G67U	0.686
G58C U64A	0.81
A57G C60U A70U	≤ 0.5
G58A C61U	1.03
G56A C62G U64G	≤ 0.5
G56C G67A	0.592
G56C G67U	0.524
G58A G67C A69C	0.542
U59A A69C	0.914
G56C C62U A70U	0.598
G58C A65G	0.933
G58C A65C	0.867
G58C A65U	0.88
U59A G67C	0.813
G63C G68U	0.568
G63C G68C	0.761
U59C A65U	0.96
U59C A65G	0.938
G58A A65G	0.965
G58A A65C	1.05

Variant	yeast fitness
G63C G67C	0.605
G63C G67U	0.677
G63A A70G	0.804
C60U A70U	0.655
C60U A70C	0.732
G56C A57G C61G C66U A69G	≤ 0.5
G58A U64C	0.976
G58A U64G	1.01
G58A U59C	0.971
G56A A57U C62G	≤ 0.5
C62G A65C	0.6
C62G A65G	0.811
G56C G67A A70C	0.527
G58C U59A G67C	0.556
C60U A69U	0.771
A57C C61U A70U	≤ 0.5
A57C C66U	0.652
A57C C66A	0.624
A57G C61G C66U	≤ 0.5
A57C C61U C66U A69C	≤ 0.5
G63A U64G	0.8
C60U C61U	0.717
C60U C61A	0.659
C60G G67C	0.574

Variant	yeast fitness
G56C A57G A69C	≤ 0.5
C61A U64A A69U	0.558
C60G C62G A70G	≤ 0.5
U59G A69C	0.653
U59G A69G	1
G56A A57U A70U	≤ 0.5
C60G A65G	0.755
A57G A70U	0.937
G58C G68C	0.937
G58C G68U	0.75
G58C G68A	0.776
A57C C62G	0.818
C62A A70U	0.858
G58A G63C	0.784
G58A G63A	0.954
A57G A65U	0.699
G58C U64A A69G	0.61
G58C U64A A69C	0.514
C62A A69U	0.652
C62A A69C	0.78
G56A G67C	0.812
G56A G67A	0.901
C61U U64A A69G	0.597
U64A A65G G67U	0.709

Variant	yeast fitness
C62U A69C	1.02
C62U A69G	0.918
A57U C62U	0.617
U59G A65C C66A	≤ 0.5
G63A A65G	0.889
C61A	0.707
C61U	1.01
C61G	0.688
C61G A65U	0.651
C60U C62U A70C	0.539
G56A A65G C66U	0.763
G56A U59G	0.762
C61U A65C G67A G68A	≤ 0.5
A57G G68A	0.944
A57G G68C	0.857
C61A G67A A69C	0.524
C60G A69G	0.597
A57C A70U	0.679
A57C A70C	0.676
U59A U64A	0.73
C60U C62U	0.659
C55U G63C	0.567
C60A C62U	0.624
U64A A65U	0.718

Variant	yeast fitness
A57C C61A G67A	0.56
G56A A65C A69C	≤ 0.5
A57U G67A	0.84
A57U U64C	0.783
A57U G63A	0.681
C60G C66G A69U	≤ 0.5
A57C A65C	0.594
A57U A65C	0.865
C61U U64G	0.674
C61U C62G	0.718
C61U C62U	0.748
C60G A70U	0.624
C60G A70G	0.58
C60G A70C	0.66
C62A G67A	0.817
C62A G67C	0.81
A57U C60G G67A G68C	≤ 0.5
A57U U59A A69C	0.654
C60A C61U	0.599
C60A C61G	0.635
G58A G63A A65C	0.584
A57G C66G A69U	≤ 0.5
C62G A69C	0.617
G56A G67A A69C	0.797

Variant	yeast fitness
C61A C62G	0.619
C60U A65C	0.764
C60U A65G	0.86
C60U A65U	0.816
C61A A65G G68A	≤ 0.5
A57C A69U	0.605
U59G G67C	0.659
U59G A65C	0.558
G56C A70C	0.813
C62G	0.924
C62A	0.72
C62U	0.994
C61U C66A	0.644
G58C G67U	0.832
A57G U59A C62U	≤ 0.5
G58U A65U	0.979
A57C G58A A70C	≤ 0.5
G56A C60U	0.845
G63A A65G A69U	0.609
C61G A69C	0.748
C61G A69G	0.567
U59C C66G	0.668
U59C C66U	0.911
